Reference: ChEMBL document CHEMBL3596140, “Bisleuconothine A Induces Autophagosome Formation by Interfering with AKT-mTOR Signaling Pathway” (J Nat Prod, 2015)
Blank lines part the entries; values can stand above or below the compound they belong to. Calls of active or inactive are those of the source. The calls are words filed in the database; no cut-off is given here.

Tests used:
A549 [1] = assay: Cytostatic activity against human A549 cells by MTT assay; type: functional, cell-based
Outline: (§1)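 A549 cells in medium with 10% FBS and 1% penicillin–streptomycin, exposed to compound for 48 h. MTT (5 mg/mL stock) added at the end of exposure, then 3 h further incubation. Formazan dissolved in DMSO and read at 550 nm (reference 700 nm) as a measure of succinate dehydrogenase activity. IC50 taken from the concentration–response curve. Microscopy used for confirmation.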

A549 [2] = assay: Cytotoxicity against human A549 cells assessed as induction of cell death at 24 uM after 48 hrs by microscopic analysis; type: functional, cell-based
A549 [3] = assay: Induction of reactive oxygen species generation in human A549 cells at 6 uM incubated in dark for 1 hr by H2DCFDA dye-based flow cytometric analysis; type: functional, cell-based
Outline: (§2)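 A549 cells (4 × 10^5 cells/dish) preloaded with 20 μM H2DCFDA for 1 h, then exposed to compound (6 or 24 μM) for 1 h in the dark at 37 °C. H2O2 at 100 μM served as positive control. Cells washed, resuspended in FACS buffer with 0.3% BSA, and analysed by flow cytometry for intracellular DCF fluorescence intensity.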

A549 [4] = assay: Induction of reactive oxygen species generation in human A549 cells at 24 uM incubated in dark for 1 hr by H2DCFDA dye-based flow cytometric analysis; type: functional, cell-based; outline: as §2
A549 [5] = assay: Induction of apoptosis in human A549 cells at 24 uM after 24 hrs by FITC-annexin V/propidium iodide staining-based flow cytometric analysis; type: functional, cell-based
Outline: (§3)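 A549 cells (5 × 10^5 cells/dish) exposed to compound (24 μM, or 100 nM for vinblastine) for 24 h. Cells washed twice with PBS and stained with FITC–annexin V plus propidium iodide in FACS buffer with 0.3% BSA. Quadrant distribution read by flow cytometry against untreated cells.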

A549 [6] = assay: Effect on Bcl-XL protein expression in human A549 cells at 24 uM after 6 to 24 hrs by Western blot analysis; type: functional, cell-based
Outline: (§4)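 Total lysates of A549 cells harvested at 0, 6, 12 and 24 h after exposure to 24 μM test agent or 100 nM vinblastine. Proteins resolved, transferred to PVDF and probed for Bcl-xL, Mcl-1, Bcl-2, Bax-1, Bid, PUMA, Bim, Bik and p53, with antibodies diluted in BlockAce and β-actin as loading reference.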

A549 [7] = assay: Effect on Mcl-1 protein expression in human A549 cells at 24 uM after 6 to 24 hrs by Western blot analysis; type: functional, cell-based; outline: as §4
A549 [8] = assay: Effect on Bcl-2 protein expression in human A549 cells at 24 uM after 6 to 24 hrs by Western blot analysis; type: functional, cell-based; outline: as §4
A549 [9] = assay: Effect on Bax-1 protein expression in human A549 cells at 24 uM after 6 to 24 hrs by Western blot analysis; type: functional, cell-based; outline: as §4
A549 [10] = assay: Effect on Bid protein expression in human A549 cells at 24 uM after 6 to 24 hrs by Western blot analysis; type: functional, cell-based; outline: as §4
A549 [11] = assay: Effect on Puma protein expression in human A549 cells at 24 uM after 6 to 24 hrs by Western blot analysis; type: functional, cell-based; outline: as §4
A549 [12] = assay: Effect on BimEL protein expression in human A549 cells at 24 uM after 6 to 24 hrs by Western blot analysis; type: functional, cell-based; outline: as §4
A549 [13] = assay: Effect on Bik protein expression in human A549 cells at 24 uM after 6 to 24 hrs by Western blot analysis; type: functional, cell-based; outline: as §4
A549 [14] = assay: Effect on p53 protein expression in human A549 cells at 24 uM after 6 to 24 hrs by Western blot analysis; type: functional, cell-based; outline: as §4
A549 [15] = assay: Induction of autophagy in human A549 cells assessed as increase in LC3-2 expression at 6 uM by Western blot analysis; type: functional, cell-based; details: TDE = time-dependent effect
Outline: (§5)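 A549 and MCF7 cells exposed to 6 μM compound, with everolimus 5 μM as autophagy positive control. Total lysates harvested at 0, 4, 8, 12 or 24 h. LC3-I and LC3-II (lipidated) levels assessed by Western blot with LC3B antibody.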

MCF7 = assay: Induction of autophagy in human MCF7 cells assessed as LC3 lipidation at 6 uM after 4 to 24 hrs by Western blot analysis; type: functional, cell-based; outline: as §5
A549 [16] = assay: Prevention of autophagosome degradation in human A549 cells assessed as upregulation of p62 expression at 6 uM after 6 hrs by Western blot analysis; type: functional, cell-based
Outline: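 A549 cells kept in serum-free medium for 1 h, then exposed to 6 μM compound or 5 μM everolimus, with or without bafilomycin A1 (400 nM), for 6 h. LC3 and p62 levels in lysates assessed by Western blot to follow autophagic flux.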

A549 [17] = assay: Induction of autophagic punctation in human A549 cells assessed as increase of puncta with LC3 at 6 uM after 6 hrs by immunofluorescence staining-based microscopic analysis relative to control; type: functional, cell-based
Outline: (§6)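 A549 cells on chamber slides placed in serum-free medium for 1 h, then exposed for 6 h to 6 μM compound, 5 μM everolimus or 400 nM bafilomycin A1. Fixed in ice-cold methanol for 15 min at −20 °C and blocked. Stained for LC3B, LAMP2 and p62 with Alexa Fluor 488/546/647 secondaries, mounted with DAPI, and puncta assessed by fluorescence microscopy.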

A549 [18] = assay: Induction of autophagic punctation in human A549 cells assessed as increase of puncta with p62 at 6 uM after 6 hrs by immunofluorescence staining-based microscopic analysis relative to control; type: functional, cell-based; outline: as §6
A549 [19] = assay: Effect on localization of lysosome puncta with LAMP2 in human A549 cells at 6 uM after 6 hrs by immunofluorescence staining-based microscopic analysis relative to control; type: functional, cell-based; outline: as §6
[20] = molecular target: Serine/threonine-protein kinase mTOR (Homo sapiens) (UniProt P42345); assay: Effect on mTOR phosphorylation at ser2448 in human A549 cells at 6 uM after 3 to 24 hrs by Western blot analysis; type: cell-based
Outline: (§7)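 A549 total lysates harvested 3, 6, 12 or 24 h after exposure to 6 μM compound or 5 μM everolimus. Western blot on PVDF with antibodies to phospho-mTOR Ser2448, phospho-AKT Thr308 and Ser473, phospho-p70S6K Thr389, phospho-PDK1 Ser241 and PRAS40 Thr246, alongside total proteins and β-actin.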

[21] = molecular target: Serine/threonine-protein kinase mTOR (Homo sapiens) (UniProt P42345); assay: Inhibition of mTOR in human A549 cells assessed as downregulation of p70S6K phosphorylation at thr389 at 6 uM after 3 to 24 hrs by Western blot analysis; type: cell-based; outline: as §7
A549 [22] = assay: Inhibition of AKT in human A549 cells assessed as downregulation of PRAS40 phosphorylation at thr246 at 6 uM after 3 to 12 hrs by Western blot analysis; type: cell-based; outline: as §7
A549 [23] = assay: Inhibition of AKT phosphorylation at thr308 in human A549 cells at 6 uM after 3 to 24 hrs by Western blot analysis; type: cell-based; outline: as §7
A549 [24] = assay: Inhibition of AKT phosphorylation at Ser473 in human A549 cells at 6 uM after 3 to 6 hrs by Western blot analysis; type: cell-based; outline: as §7
[25] = molecular target: T1, 3-phosphoinositide-dependent protein kinase 1 (Homo sapiens) (UniProt O15530); assay: Effect on PDK1 phosphorylation at Ser241 in human A549 cells at 6 uM after 3 to 24 hrs by Western blot analysis; type: cell-based; outline: as §7
T1 sequence (whole entry): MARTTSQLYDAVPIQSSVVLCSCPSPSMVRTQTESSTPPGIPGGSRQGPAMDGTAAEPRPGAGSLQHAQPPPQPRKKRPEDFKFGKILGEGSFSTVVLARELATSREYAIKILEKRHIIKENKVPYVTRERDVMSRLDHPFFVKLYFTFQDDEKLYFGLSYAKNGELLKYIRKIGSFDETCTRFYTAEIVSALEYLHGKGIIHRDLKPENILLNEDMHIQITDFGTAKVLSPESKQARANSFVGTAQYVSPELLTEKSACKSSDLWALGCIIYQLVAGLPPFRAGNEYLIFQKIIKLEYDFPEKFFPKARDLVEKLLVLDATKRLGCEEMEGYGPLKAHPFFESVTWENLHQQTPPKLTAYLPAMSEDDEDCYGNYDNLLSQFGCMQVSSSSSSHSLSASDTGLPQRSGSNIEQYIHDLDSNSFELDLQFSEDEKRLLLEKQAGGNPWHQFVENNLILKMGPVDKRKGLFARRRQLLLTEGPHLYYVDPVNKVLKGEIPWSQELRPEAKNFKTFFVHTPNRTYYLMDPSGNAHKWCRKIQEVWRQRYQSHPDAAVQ

A549 [26] = assay: Effect on morphological changes in lysosome puncta in human A549 cells at 6 uM after 6 hrs by immunofluorescence staining-based microscopic analysis relative to control; type: functional, cell-based; outline: as §6
A549 [27] = assay: Induction of autophagy in human A549 cells assessed as increase in LC3-2 expression at 6 uM after 4 to 24 hrs by Western blot analysis
A549 [28] = assay: Cytostatic activity against human A549 cells after 48 hrs by MTT assay; type: functional, cell-based; outline: as §1
A549 [29] = assay: Cytotoxicity against human A549 cells assessed as induction of cell death by microscopic analysis; type: functional, cell-based
A549 [30] = assay: Induction of apoptosis in human A549 cells assessed as early apoptotic cells at 100 nM after 24 hrs by FITC-annexin V/propidium iodide staining-based flow cytometric analysis relative to control; type: functional; outline: as §3
A549 [31] = assay: Induction of apoptosis in human A549 cells assessed as late apoptotic cells at 100 nM after 24 hrs by FITC-annexin V/propidium iodide staining-based flow cytometric analysis relative to control; type: functional; outline: as §3
A549 [32] = assay: Downregulation of Bcl-XL protein expression in human A549 cells at 100 nM after 24 hrs by Western blot analysis; type: functional, cell-based; outline: as §4
A549 [33] = assay: Downregulation of Mcl-1 protein expression in human A549 cells at 100 nM after 24 hrs by Western blot analysis; type: functional, cell-based; outline: as §4
A549 [34] = assay: Downregulation of BimEL protein expression in human A549 cells at 100 nM after 24 hrs by Western blot analysis; type: functional, cell-based; outline: as §4
A549 [35] = assay: Upregulation of p53 protein expression in human A549 cells at 100 nM after 24 hrs by Western blot analysis; type: functional, cell-based; outline: as §4

IC50 (A549 [1]): 8 µM
Activity [20]: inactive
inhibition [21]: Active
Activity [25]: inactive
SMILES: CC[C@@]12CCCN3CCc4c(n(c5ccccc45)[C@H](c4ccc(O)c5c4N[C@@H]4CC[C@@]6(CC)CCCN7CC[C@@]54[C@H]76)C1)[C@H]32 [BISLEUCONOTHINE A]
Activity (A549 [1]): Dose-dependent effect
Activity (A549 [2]): Active
Activity (A549 [3]): inactive
Activity (A549 [4]): Active
Activity (A549 [5]): inactive
Activity (A549 [6]): inactive
Activity (A549 [7]): inactive
Activity (A549 [8]): inactive
Activity (A549 [9]): inactive
Activity (A549 [10]): inactive
Activity (A549 [11]): inactive
Activity (A549 [12]): inactive
Activity (A549 [13]): inactive
Activity (A549 [14]): inactive
Activity (A549 [15]): tde
Activity (MCF7): Active
Activity (A549 [16]): Active
Activity (A549 [17]): Active
Activity (A549 [18]): Active
Activity (A549 [19]): Active
inhibition (A549 [22]): Active
inhibition (A549 [23]): Active
inhibition (A549 [24]): Active
Activity (A549 [26]): Active
Activity (A549 [27]): Active

SMILES: CC[C@]1(O)C[C@@H]2CN(CCc3c([nH]c4ccccc34)[C@@](C(=O)OC)(c3cc4c(cc3OC)N(C)[C@H]3[C@@](O)(C(=O)OC)[C@H](OC(C)=O)[C@]5(CC)C=CCN6CC[C@]43[C@@H]65)C2)C1 [VINBLASTINE]
Activity (A549 [28]): Dose-dependent effect
Activity (A549 [29]): Active
Activity (A549 [30]): 30%
Activity (A549 [31]): 30%
Activity (A549 [32]): Active
Activity (A549 [33]): Active
Activity (A549 [34]): Active
Activity (A549 [35]): Active
